Positions of bridges follow the written chain, without caps; N, C: chain ends. Non-standard residues stand in square brackets, D forms with d. Residues, ends and D or L forms follow the SMILES beside them. 1Nal = N[C@@H](Cc1cccc2ccccc12)C(=O)O
Assays:
[1] = target: Sodium channel protein type 5 subunit alpha (Homo sapiens, UniProt Q14524); test: Inhibition of human Nav1.5 expressed in HEK293 cells assessed as inward peak current by ion-works quattro patch clamp electrophysiology method; assay type: cell-based
Procedure, shortened: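 Stable HEK293 line expressing human NaV1.5, recorded by population patch clamp on the IonWorks Quattro.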

[2] = target: Sodium channel protein type 9 subunit alpha (Homo sapiens, UniProt Q15858); test: Inhibition of human Nav1.7 expressed in HEK293 cells assessed as inward peak current by ion-works quattro patch clamp electrophysiology method; assay type: cell-based
Chain of Sodium channel protein type 9 subunit alpha (Q15858 whole entry): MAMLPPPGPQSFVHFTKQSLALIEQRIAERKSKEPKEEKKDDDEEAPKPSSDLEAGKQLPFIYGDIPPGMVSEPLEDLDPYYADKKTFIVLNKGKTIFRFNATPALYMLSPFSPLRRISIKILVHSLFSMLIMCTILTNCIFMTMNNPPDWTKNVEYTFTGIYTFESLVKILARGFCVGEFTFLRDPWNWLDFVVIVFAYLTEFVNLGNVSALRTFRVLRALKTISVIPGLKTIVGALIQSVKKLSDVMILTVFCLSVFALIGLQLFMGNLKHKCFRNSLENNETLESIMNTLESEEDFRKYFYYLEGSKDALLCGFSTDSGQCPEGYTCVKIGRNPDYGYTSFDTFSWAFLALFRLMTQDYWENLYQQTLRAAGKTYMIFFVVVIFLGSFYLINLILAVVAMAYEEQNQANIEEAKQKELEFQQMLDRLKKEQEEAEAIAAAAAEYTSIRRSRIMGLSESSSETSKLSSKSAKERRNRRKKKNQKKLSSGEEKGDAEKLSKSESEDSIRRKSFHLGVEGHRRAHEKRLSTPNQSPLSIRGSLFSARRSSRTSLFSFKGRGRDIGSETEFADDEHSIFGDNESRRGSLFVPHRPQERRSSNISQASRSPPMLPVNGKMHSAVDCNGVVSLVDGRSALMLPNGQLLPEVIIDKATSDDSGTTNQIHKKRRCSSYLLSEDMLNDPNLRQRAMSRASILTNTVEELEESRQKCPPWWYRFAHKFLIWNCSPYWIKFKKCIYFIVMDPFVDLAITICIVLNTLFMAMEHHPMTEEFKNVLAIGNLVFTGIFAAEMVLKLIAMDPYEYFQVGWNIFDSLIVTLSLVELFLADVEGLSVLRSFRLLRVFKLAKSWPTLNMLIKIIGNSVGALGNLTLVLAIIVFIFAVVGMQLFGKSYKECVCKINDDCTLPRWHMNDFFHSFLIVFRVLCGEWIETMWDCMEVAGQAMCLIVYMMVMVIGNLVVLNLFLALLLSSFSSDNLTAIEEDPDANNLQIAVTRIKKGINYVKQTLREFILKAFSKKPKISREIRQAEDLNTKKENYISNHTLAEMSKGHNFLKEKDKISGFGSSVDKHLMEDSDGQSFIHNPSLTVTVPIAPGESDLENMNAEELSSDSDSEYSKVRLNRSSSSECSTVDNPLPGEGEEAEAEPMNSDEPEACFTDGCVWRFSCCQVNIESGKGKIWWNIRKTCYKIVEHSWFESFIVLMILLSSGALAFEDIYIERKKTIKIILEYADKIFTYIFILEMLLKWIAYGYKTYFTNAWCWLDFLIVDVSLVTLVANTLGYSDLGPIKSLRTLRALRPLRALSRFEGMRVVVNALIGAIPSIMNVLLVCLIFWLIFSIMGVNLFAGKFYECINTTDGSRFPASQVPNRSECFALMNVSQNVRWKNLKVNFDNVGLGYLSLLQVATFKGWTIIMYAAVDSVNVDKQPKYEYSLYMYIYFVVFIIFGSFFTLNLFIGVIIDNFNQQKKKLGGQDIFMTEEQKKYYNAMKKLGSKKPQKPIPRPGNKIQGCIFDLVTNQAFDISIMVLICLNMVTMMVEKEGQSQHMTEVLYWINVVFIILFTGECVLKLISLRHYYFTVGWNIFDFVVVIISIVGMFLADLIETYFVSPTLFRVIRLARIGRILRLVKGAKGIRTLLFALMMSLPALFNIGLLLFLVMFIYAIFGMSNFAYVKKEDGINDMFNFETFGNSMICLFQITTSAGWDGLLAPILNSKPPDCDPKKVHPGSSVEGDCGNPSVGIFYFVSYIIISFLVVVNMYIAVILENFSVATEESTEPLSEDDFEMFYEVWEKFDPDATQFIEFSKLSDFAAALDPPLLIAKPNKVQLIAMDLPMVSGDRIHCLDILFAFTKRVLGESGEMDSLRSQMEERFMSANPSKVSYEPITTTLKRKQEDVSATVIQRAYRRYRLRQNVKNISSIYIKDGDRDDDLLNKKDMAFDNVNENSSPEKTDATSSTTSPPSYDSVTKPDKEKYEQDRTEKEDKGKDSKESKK

Chain of Sodium channel protein type 5 subunit alpha (Q14524 whole entry): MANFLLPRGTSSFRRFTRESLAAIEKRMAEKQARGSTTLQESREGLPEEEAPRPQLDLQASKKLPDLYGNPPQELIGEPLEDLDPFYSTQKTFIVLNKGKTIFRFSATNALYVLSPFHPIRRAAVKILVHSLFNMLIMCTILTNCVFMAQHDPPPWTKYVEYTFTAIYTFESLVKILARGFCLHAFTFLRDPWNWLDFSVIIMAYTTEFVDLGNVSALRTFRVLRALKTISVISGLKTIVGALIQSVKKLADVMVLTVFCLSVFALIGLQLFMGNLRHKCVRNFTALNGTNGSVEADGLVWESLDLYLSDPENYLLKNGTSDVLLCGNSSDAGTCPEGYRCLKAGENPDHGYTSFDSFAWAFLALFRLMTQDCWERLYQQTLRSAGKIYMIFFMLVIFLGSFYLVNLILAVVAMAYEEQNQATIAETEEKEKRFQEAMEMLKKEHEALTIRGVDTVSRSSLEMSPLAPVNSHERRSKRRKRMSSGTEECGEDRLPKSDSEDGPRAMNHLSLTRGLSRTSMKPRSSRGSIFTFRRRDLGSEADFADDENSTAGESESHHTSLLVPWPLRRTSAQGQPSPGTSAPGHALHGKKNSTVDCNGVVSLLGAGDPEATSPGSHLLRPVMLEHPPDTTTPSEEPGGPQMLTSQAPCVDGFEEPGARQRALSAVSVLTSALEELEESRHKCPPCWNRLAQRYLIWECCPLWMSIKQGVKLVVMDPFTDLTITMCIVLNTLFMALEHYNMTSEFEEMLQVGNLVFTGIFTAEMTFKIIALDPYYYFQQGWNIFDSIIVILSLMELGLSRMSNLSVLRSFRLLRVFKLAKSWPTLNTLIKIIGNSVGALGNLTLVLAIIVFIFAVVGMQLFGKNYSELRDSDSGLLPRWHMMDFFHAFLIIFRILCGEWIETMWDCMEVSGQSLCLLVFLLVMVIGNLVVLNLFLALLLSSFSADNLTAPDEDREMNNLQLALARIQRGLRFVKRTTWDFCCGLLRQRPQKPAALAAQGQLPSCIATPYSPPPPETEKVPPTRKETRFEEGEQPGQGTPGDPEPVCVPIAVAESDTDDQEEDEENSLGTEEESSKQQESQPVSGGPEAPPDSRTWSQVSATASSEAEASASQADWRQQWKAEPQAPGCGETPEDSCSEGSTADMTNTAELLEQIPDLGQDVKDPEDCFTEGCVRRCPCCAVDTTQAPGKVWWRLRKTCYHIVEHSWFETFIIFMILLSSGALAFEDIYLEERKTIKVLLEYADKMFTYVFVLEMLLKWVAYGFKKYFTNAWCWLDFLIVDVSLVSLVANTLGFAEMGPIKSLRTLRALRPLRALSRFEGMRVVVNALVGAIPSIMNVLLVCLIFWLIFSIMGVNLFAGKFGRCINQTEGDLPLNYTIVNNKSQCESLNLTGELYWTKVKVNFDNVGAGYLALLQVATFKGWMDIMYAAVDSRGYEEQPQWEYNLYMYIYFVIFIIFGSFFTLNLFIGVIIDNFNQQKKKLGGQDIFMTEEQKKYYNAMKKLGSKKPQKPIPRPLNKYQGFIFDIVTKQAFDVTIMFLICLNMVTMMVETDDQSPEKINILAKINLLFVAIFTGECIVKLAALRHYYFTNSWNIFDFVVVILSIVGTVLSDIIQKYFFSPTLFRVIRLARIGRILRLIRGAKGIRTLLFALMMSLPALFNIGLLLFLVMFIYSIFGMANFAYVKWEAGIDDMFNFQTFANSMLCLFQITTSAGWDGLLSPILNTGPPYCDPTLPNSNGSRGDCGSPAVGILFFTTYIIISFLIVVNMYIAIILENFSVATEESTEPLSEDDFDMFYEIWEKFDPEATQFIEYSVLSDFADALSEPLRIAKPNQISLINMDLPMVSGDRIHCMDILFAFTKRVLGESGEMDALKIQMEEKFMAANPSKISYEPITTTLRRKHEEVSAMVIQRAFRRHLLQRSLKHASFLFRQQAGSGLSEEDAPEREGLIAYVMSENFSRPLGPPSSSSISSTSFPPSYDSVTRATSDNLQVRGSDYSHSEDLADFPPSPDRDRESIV

CC[C@H](C)[C@@H]1NC(=O)[C@@H]2CSSC[C@@H]3NC(=O)[C@H](C(C)C)NC(=O)[C@H](CC(C)C)NC(=O)[C@H](CC(N)=O)NC(=O)[C@@H]4CCCN4C(=O)[C@H](CCCNC(=N)N)NC(=O)[C@H](CSSC[C@H](NC(=O)[C@@H](N)CC(=O)O)C(=O)N[C@@H](CC(C)C)C(=O)NCC(=O)N[C@@H](Cc4ccccc4)C(=O)N[C@@H](CCSC)C(=O)N[C@@H](CCCNC(=N)N)C(=O)N[C@@H](CCCCN)C(=O)N2)NC(=O)[C@H](CSSC[C@@H](C(=O)N[C@@H](CCCCN)C(=O)N[C@@H](Cc2ccc(O)cc2)C(=O)N[C@H](C(=O)N[C@@H](Cc2ccccc2)C(N)=O)C(C)C)NC(=O)[C@H](Cc2c[nH]c4ccccc24)NC(=O)[C@H](CCCCN)NC(=O)[C@H](CCC(=O)O)NC(=O)[C@H]([C@@H](C)O)NC(=O)[C@H](CCCNC(=N)N)NC(=O)[C@H](CO)NC3=O)NC(=O)[C@H](CCCCN)NC(=O)[C@H](CC(=O)O)NC(=O)[C@H](CC(N)=O)NC(=O)[C@H](CC(=O)O)NC(=O)[C@@H]2CCCN2C1=O (H-DCLGFMRKCIPDNDKCCRPNLVCSRTEKWCKYVF-NH2; disulfide 2-17, 9-23, 16-30)
IC50 [1]: > 5000 nM | IC50 [2]: > 5000 nM

CC[C@H](C)[C@@H]1NC(=O)[C@@H]2CSSC[C@@H]3NC(=O)[C@H](CCCCN)NC(=O)[C@H](CC(C)C)NC(=O)[C@H](CC(N)=O)NC(=O)[C@@H]4CCCN4C(=O)[C@H](CCCNC(=N)N)NC(=O)[C@H](CSSC[C@H](NC(=O)[C@@H](N)CC(=O)O)C(=O)N[C@@H](CC(C)C)C(=O)NCC(=O)N[C@@H](Cc4ccccc4)C(=O)N[C@@H](CCSC)C(=O)N[C@@H](CCCNC(=N)N)C(=O)N[C@@H](CCCCN)C(=O)N2)NC(=O)[C@H](CSSC[C@@H](C(=O)N[C@@H](CCCCN)C(=O)N[C@@H](Cc2ccc(O)cc2)C(=O)N[C@H](C(=O)N[C@@H](Cc2ccccc2)C(N)=O)C(C)C)NC(=O)[C@H](Cc2c[nH]c4ccccc24)NC(=O)[C@H](CCCCN)NC(=O)[C@H](Cc2cnc[nH]2)NC(=O)[C@H]([C@@H](C)O)NC(=O)[C@H](CCCNC(=N)N)NC(=O)[C@H](CO)NC3=O)NC(=O)[C@H](CCCCN)NC(=O)[C@H](CC(=O)O)NC(=O)[C@H](CC(N)=O)NC(=O)[C@H](CC(=O)O)NC(=O)[C@@H]2CCCN2C1=O (H-DCLGFMRKCIPDNDKCCRPNLKCSRTHKWCKYVF-NH2; disulfide 2-17, 9-23, 16-30)
IC50 [1]: > 5000 nM | IC50 [2]: 200 nM

CC[C@H](C)[C@@H]1NC(=O)[C@@H]2CSSC[C@@H]3NC(=O)[C@H](C(C)C)NC(=O)[C@H](CC(C)C)NC(=O)[C@H](CC(N)=O)NC(=O)[C@@H]4CCCN4C(=O)[C@H](CCCNC(=N)N)NC(=O)[C@H](CSSC[C@H](NC(=O)[C@@H](N)CC(=O)O)C(=O)N[C@@H](CC(C)C)C(=O)NCC(=O)N[C@@H](Cc4ccccc4)C(=O)N[C@@H](CCSC)C(=O)N[C@@H](CCCNC(=N)N)C(=O)N[C@@H](CCCCN)C(=O)N2)NC(=O)[C@H](CSSC[C@@H](C(=O)N[C@@H](CCCCN)C(=O)N[C@@H](Cc2ccc(O)cc2)C(=O)N[C@H](C(=O)N[C@@H](Cc2ccccc2)C(N)=O)C(C)C)NC(=O)[C@H](Cc2c[nH]c4ccccc24)NC(=O)[C@H](CCCCN)NC(=O)[C@H](Cc2cnc[nH]2)NC(=O)[C@H]([C@@H](C)O)NC(=O)[C@H](CCCNC(=N)N)NC(=O)[C@H](CO)NC3=O)NC(=O)[C@H](CCCCN)NC(=O)[C@H](CC(=O)O)NC(=O)[C@H](CC(N)=O)NC(=O)[C@H](Cc2c[nH]c3ccccc23)NC(=O)[C@@H]2CCCN2C1=O (H-DCLGFMRKCIPWNDKCCRPNLVCSRTHKWCKYVF-NH2; disulfide 2-17, 9-23, 16-30)
IC50 [1]: > 5000 nM | IC50 [2]: 60 nM

CC[C@H](C)[C@@H]1NC(=O)[C@@H]2CSSC[C@@H]3NC(=O)[C@H](C(C)C)NC(=O)[C@H](CC(C)C)NC(=O)[C@H](CC(N)=O)NC(=O)[C@@H]4CCCN4C(=O)[C@H](CCCNC(=N)N)NC(=O)[C@H](CSSC[C@H](NC(=O)[C@@H](N)CC(=O)O)C(=O)N[C@@H](CC(C)C)C(=O)NCC(=O)N[C@@H](Cc4ccccc4)C(=O)N[C@@H](CCSC)C(=O)N[C@@H](CCCNC(=N)N)C(=O)N[C@@H](CCCCN)C(=O)N2)NC(=O)[C@H](CSSC[C@@H](C(=O)N[C@@H](CCCCN)C(=O)N[C@@H](Cc2ccc(O)cc2)C(=O)N[C@H](C(=O)N[C@@H](Cc2ccccc2)C(N)=O)C(C)C)NC(=O)[C@H](Cc2c[nH]c4ccccc24)NC(=O)[C@H](CCCCN)NC(=O)[C@H](Cc2cnc[nH]2)NC(=O)[C@H]([C@@H](C)O)NC(=O)[C@H](CCCNC(=N)N)NC(=O)[C@H](CO)NC3=O)NC(=O)[C@H](CCCNC(=N)N)NC(=O)[C@H](CC(=O)O)NC(=O)[C@H](CC(N)=O)NC(=O)[C@H](CC(=O)O)NC(=O)[C@@H]2CCCN2C1=O (H-DCLGFMRKCIPDNDRCCRPNLVCSRTHKWCKYVF-NH2; disulfide 2-17, 9-23, 16-30)
IC50 [1]: > 5000 nM | IC50 [2]: 220 nM

CSCC[C@@H]1NC(=O)[C@H](Cc2ccccc2)NC(=O)CNC(=O)[C@H](CC(C)C)NC(=O)[C@@H](NC(=O)[C@@H](N)CC(=O)O)CSSC[C@@H]2NC(=O)[C@@H]3CSSC[C@@H](C(=O)N[C@@H](CCCCN)C(=O)N[C@@H](Cc4ccc(O)cc4)C(=O)N[C@H](C(=O)N[C@@H](Cc4ccccc4)C(N)=O)C(C)C)NC(=O)[C@H](Cc4c[nH]c5ccccc45)NC(=O)[C@H](CCCCN)NC(=O)[C@H](Cc4cnc[nH]4)NC(=O)[C@H]([C@@H](C)O)NC(=O)[C@H](CCCNC(=N)N)NC(=O)[C@H](CO)NC(=O)[C@H](CSSC[C@H](NC(=O)[C@H](CCCCN)NC(=O)[C@H](CCCNC(=N)N)NC1=O)C(=O)N[C@@H](Cc1cc4ccccc4[nH]1)C(=O)N1CCC[C@H]1C(=O)N[C@@H](CC(=O)O)C(=O)N[C@@H](CC(N)=O)C(=O)N[C@@H](CC(=O)O)C(=O)N[C@@H](CCCCN)C(=O)N3)NC(=O)[C@H](C(C)C)NC(=O)[C@H](CC(C)C)NC(=O)[C@H](CC(N)=O)NC(=O)[C@@H]1CCCN1C(=O)[C@H](CCCNC(=N)N)NC2=O
IC50 [1]: > 5000 nM | IC50 [2]: 130 nM

CC[C@H](C)[C@@H]1NC(=O)[C@@H]2CSSC[C@@H]3NC(=O)[C@H](C(C)C)NC(=O)[C@H](CC(C)C)NC(=O)[C@H](CC(N)=O)NC(=O)[C@@H]4CCCN4C(=O)[C@H](CCCNC(=N)N)NC(=O)[C@H](CSSC[C@H](NC(=O)[C@@H](N)CC(=O)O)C(=O)N[C@@H](CC(C)C)C(=O)NCC(=O)N[C@@H](Cc4ccccc4)C(=O)N[C@@H](CCSC)C(=O)N[C@@H](CCC(=O)O)C(=O)N[C@@H](CCCCN)C(=O)N2)NC(=O)[C@H](CSSC[C@@H](C(=O)N[C@@H](CCCCN)C(=O)N[C@@H](Cc2ccc(O)cc2)C(=O)N[C@H](C(=O)N[C@@H](Cc2ccccc2)C(N)=O)C(C)C)NC(=O)[C@H](Cc2c[nH]c4ccccc24)NC(=O)[C@H](CCCCN)NC(=O)[C@H](Cc2cnc[nH]2)NC(=O)[C@H]([C@@H](C)O)NC(=O)[C@H](CCCNC(=N)N)NC(=O)[C@H](CO)NC3=O)NC(=O)[C@H](CCCCN)NC(=O)[C@H](CC(=O)O)NC(=O)[C@H](CC(N)=O)NC(=O)[C@H](CC(=O)O)NC(=O)[C@@H]2CCCN2C1=O (H-DCLGFMEKCIPDNDKCCRPNLVCSRTHKWCKYVF-NH2; disulfide 2-17, 9-23, 16-30)
IC50 [1]: > 5000 nM | IC50 [2]: 860 nM

CC[C@H](C)[C@@H]1NC(=O)[C@@H]2CSSC[C@@H]3NC(=O)[C@H](C(C)C)NC(=O)[C@H](CC(C)C)NC(=O)[C@H](CC(N)=O)NC(=O)[C@@H]4CCCN4C(=O)[C@H](CCCNC(=N)N)NC(=O)[C@H](CSSC[C@H](NC(=O)[C@H](CC(=O)O)NC(=O)[C@@H](N)CCC(=O)O)C(=O)N[C@@H](CC(C)C)C(=O)NCC(=O)N[C@@H](Cc4ccccc4)C(=O)N[C@@H](CCSC)C(=O)N[C@@H](CCCNC(=N)N)C(=O)N[C@@H](CCCCN)C(=O)N2)NC(=O)[C@H](CSSC[C@@H](C(=O)N[C@@H](CCCCN)C(=O)N[C@@H](Cc2ccc(O)cc2)C(=O)N[C@H](C(=O)N[C@@H](Cc2ccccc2)C(N)=O)C(C)C)NC(=O)[C@H](Cc2c[nH]c4ccccc24)NC(=O)[C@H](CCCCN)NC(=O)[C@H](Cc2cnc[nH]2)NC(=O)[C@H]([C@@H](C)O)NC(=O)[C@H](CCCNC(=N)N)NC(=O)[C@H](CO)NC3=O)NC(=O)[C@H](CCCCN)NC(=O)[C@H](CC(=O)O)NC(=O)[C@H](CC(N)=O)NC(=O)[C@H](CC(=O)O)NC(=O)[C@@H]2CCCN2C1=O
IC50 [1]: > 5000 nM | IC50 [2]: 270 nM

CC[C@H](C)[C@@H]1NC(=O)[C@@H]2CSSC[C@@H]3NC(=O)[C@H](C(C)C)NC(=O)[C@H](CC(C)C)NC(=O)[C@H](CC(N)=O)NC(=O)[C@@H]4CCCN4C(=O)[C@H](CCCNC(=N)N)NC(=O)[C@H](CSSC[C@H](NC(=O)[C@@H](N)Cc4cccc5ccccc45)C(=O)N[C@@H](CC(C)C)C(=O)NCC(=O)N[C@@H](Cc4ccccc4)C(=O)N[C@@H](CCSC)C(=O)N[C@@H](CCCNC(=N)N)C(=O)N[C@@H](CCCCN)C(=O)N2)NC(=O)[C@H](CSSC[C@@H](C(=O)N[C@@H](CCCCN)C(=O)N[C@@H](Cc2ccc(O)cc2)C(=O)N[C@H](C(=O)N[C@@H](Cc2ccccc2)C(N)=O)C(C)C)NC(=O)[C@H](Cc2c[nH]c4ccccc24)NC(=O)[C@H](CCCCN)NC(=O)[C@H](Cc2c[nH]cn2)NC(=O)[C@H]([C@@H](C)O)NC(=O)[C@H](CCCNC(=N)N)NC(=O)[C@H](CO)NC3=O)NC(=O)[C@H](CCCCN)NC(=O)[C@H](CC(=O)O)NC(=O)[C@H](CC(N)=O)NC(=O)[C@H](CC(=O)O)NC(=O)[C@@H]2CCCN2C1=O (H-[1Nal]CLGFMRKCIPDNDKCCRPNLVCSRTHKWCKYVF-NH2; disulfide 2-17, 9-23, 16-30)
IC50 [1]: > 5000 nM | IC50 [2]: 100 nM

Source: ChEMBL document CHEMBL3797186, “Single Residue Substitutions That Confer Voltage-Gated Sodium Ion Channel Subtype Selectivity in the NaV1.7 Inhibitory Peptide GpTx-1” (J Med Chem, 2016)
